Experimental data from the RNAGym collection of RNA variant scans (doi:10.1126/science.aae0568).
This sample holds only a part of the variants without activity.

B1: tRNA (parent)
chain: GUUCCGUUGGCGUAAUGGUAACGCGUCUCCCUCCUAAGGAGAAGACUGCGGGUUCGAGUCCCGUACGGAACG

Variants of: B1
Assay: yeast fitness relative to wild type (ratio to wild type); higher = fitter; tRNA-Arg(CCU), competitive growth, 37 C, YPD
Summary of the method: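 The tRNA-Arg(CCU) gene variants were made by chemical synthesis with a 3% per-site mutation rate at 69 sites and inserted at the native genomic locus of Saccharomyces cerevisiae. After pooling, the strains were competed in YPD at 37°C for 24 hours in six parallel replicates. Gene amplicons from the start population and each end population were read by 100-nucleotide paired-end sequencing, and Darwinian fitness relative to wild type was taken from genotype frequency changes. Genotypes needed ≥ 100 starting reads, and estimates < 0.5 were set to 0.5.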

Variant	yeast fitness
GUUCCGUUGGCGUAAUGGUAACGCGUGUCCCUCCUAAGGAGGAGACUGCGGGUUCGAGUCCCGUACGGAACG	0.607
GUUCCGUUGGCGUAAUGGUACCGCGUCUCCCUCCUAAGGAGAACACUGCGGGUUCAAGUCCCCUACGAGACG	≤ 0.5
GUUGCGUUGGCGUAAUGGUAACGCGUCUCCCUCCUAAAGAGAAGACUGCGGGUUCGAGUCCCGUAUGGAACG	≤ 0.5
GUUCCGUUGGCGUAACGGUAACGCGUCUCCCUCCUGAGGAGAAGACUGCAGGUUCGAGUCCCGUACGGAACG	0.594
GUUCCGUUGGUGUAAUGGUAACGCGUCUCCCUCCUAACGAGAAGACUGCGGGUUGGAGUCCCGUACAGAACG	≤ 0.5
GUUCCGUUGGCGUAAUGGUAACGCGUCUCCCUCCUAAGGAGACGACUGCGGGUUCGAGUGCCGUACGGAACG	0.953
GUUCCGUUGGCGUAAUGGUAACGCGUCUCCCUCCUCGGGAGAAGACUGCGGGUUCCAGUCCCGUACGGAACG	≤ 0.5
GUUCCGUCGGCGUAAUGGUAACGUGUCUCCCUCCUAAGGAGAAGGGUGCGGGUUGGAGUCCCGUACGGAACG	≤ 0.5
GUUCCGAUGGCGUAAUGGAAACGCGUCUCCCUCCUAAGGAGAAGACUGCGGGUUCGAGUCCCGUACGGAACG	0.752
GUUCAGUUGGCGUAAUGGUAUCGUGUGUCCCUCCUAAGGAGAAGACUGCGGGUUCGAGUCCCGUACGGAACG	≤ 0.5
GUUCCGUUGGCGUAGUGGUAACGCGUCUCCCUCCUAAGGAGACGACUGCGGGUUCGAGUCACGUACGGAACG	≤ 0.5
GUUCCGUUGGCGUAAUGGUAACGCGUCUCCCUCCUAAGGAGAGGACUGCGGGUUCGAGUCCCGUACAGAACG	0.864
GUUCCGUUGGCGUAAUGGUAACGCGUCUCCCGCCUAAGGAGACGACUGCGGGUUCGAGUCCCGUACGGAACG	0.694
GUUCCGUUGGCGUAAUGGUAACGCGUCUCCCUCCUAAGGAGAGGACUGCGGCUUAGAGUCACGUACGGAACG	≤ 0.5
GUUCCAUUGGCGUAAUGGUAACGCGUCUCCCUCCUAAGGAGACGACUGCGGGUUCGAGUCCCGUACGGAACG	0.779
GUUACGUAGGCGUAAUGGUAACGUGUCUCCCUCCUAAGGAGAAAACUGCGGGUUCGAGUCCCGUACGGACCG	≤ 0.5
GUUCCGUUGGCGUAAUGGUUACGCGUCUCCCUCCUGGGGAGAAGACUGCGGGUUGGAGUCCCGUACGGAACG	0.546
GUUCCGUUAGCGUAAUGGUAACGCGUCUCUCUACUUAGGAGAUGACUGCGGGUUCGAGUCCCGUACGGAACG	≤ 0.5
GUUCCGUUGGCGUAAUGGUAAUGCGUCUCCCUCCUAAGGAGAAGACUGCGGCUUUGAGUCCCGUUCGGAACG	≤ 0.5
GUUCCGUUGGCGUAAUGGUAACGCGUCACCGUCCUAAGGAGUAGACUGGGGGUUCGAGUCCCGUACUGAACG	≤ 0.5
GUUCCGUUGGCGUAAUGGUAACGCGUCUCCCUUCUAGGGAGAAGACUGUGGGUUCGUGUCCCGUACGGAACG	≤ 0.5
GUUCCGUUGGCGUUAUGGUAACGCGUCUCACUCCUAAGGAGAAGACUGCGGGUUAGAGUCCAGUACGGAACG	0.578
GUUUCGUUGGCGUAAUGGUAACGCGUCUUCCUCCUAAGGAGAAGACUGCAGGUUCGAGUCCCAUACGGAACG	≤ 0.5
GUUCCGUUGGCGUAAUGGUAACGCGUCUCCCUCCUAACGACAAGACUGCGGGUCCGAGUCCCGUGCGGAACG	≤ 0.5
GUUACGUUGGCGUAAUGGCAACGCGUCUCCCUCCCAAGGAGAAGACUGCGGGUUCGAGUCCCGUACGGAACG	0.685

Variant	yeast fitness
GUUCCGUUGCCGUAAUGGUAAAGCGUCUCCCUCCCAAGGAGAAGACUGCGGGUUCGAGUGUCAUACGGAACG	≤ 0.5
GUUCCGUUGGCGUAAUGGUAAAGCGUCUCCGUCCUAACGAGAGGACUGCGGGUUCGAGUCCCGUACGGAACG	≤ 0.5
GUUCCGUUGGCGUAAUGGUAACGCGCCUCCCUCCUAAGGAGAAGACUGCGGGUUCAAGUCCCGUACGGAACG	0.895
GUUCCGUUGGCGUAAUGGUAACGCGUCUCCCUCCUAAGGAGAAGACUGCGGGUUCGAGUGCCGUAGGAAACG	≤ 0.5
GUUCCGUUGGCCUGAUGAUAACGCGUCUCCCUGCUAAGGAGAAGACUGCGGGUUCGAGUCCCGUACGGAACG	≤ 0.5
GUUCCGAUGGCGAAAUGGUAACGCGUCUCCCUCCUAAGGAGAAGACUGCGGGUUCGAGUCCCGUACGGCACG	≤ 0.5
GUUGCGUUGGCGUAAUGGUAACGAGUCUCCCUCAUAAGGAGAAGACUGCGGGUUCGAGUCCCGUACGGAACG	0.563
GUUCCGUUGGCAUAAUGGAAACGCGUCUCCCUCCUAAGGAGAAGACUGCGGCUUCGAGUCCCGUACGGAACG	≤ 0.5
GUUCCGCUGGCGUAAUGGUAACGCGUCUCACUCCUAAGGAGCAGACUGCGGGUUCGAGUUCCGUACGGGACG	≤ 0.5
GUUCCGUUGGCGUAAUGGUAACGCGUGUCCCUCCUAAGGAGAAGACUCCGGGUUCGAGUCCCGUACGGGACG	≤ 0.5
GUUCCGUUCGCGUAAUGGUAACGCGUCUCCCUCCUAAGGUGAAGACUGCGGGUUCGAGUCCCGUCCGGAACG	0.531
GUUCCGUUGGCGUAAUGGUAACGCGUCUCCCUCCUAAGGAGCAGCCUGCGGGUUCGAGUCCCGUACGGAACG	0.854
GUUCUGUUGGCGUAAUGGUAACGCGUCUCCCUCCUAAGGAGAAGACUGCGGGUUCGAGUCACGUAAGGAACG	≤ 0.5
GUUGCGUUGGCGUAAUGGUAACGCGUCUCCCUCUUAAGGAGAAGACUGCGGGUUAGAGUCCCGUACGCAACG	≤ 0.5
GUUCCGUUGGCGUAAUGGUACCGCGUCUCCCUGCUAUGGAGAAGACUGCGGGUUCGAGUCCCGGACGGAACG	0.617
GUUCCGUUGGCGUAUUGGUAAGGCGUCUCCCUCCUAAGGAGAAGACUGCGGGUUCGAGUCCCGUACGGUACG	0.608
GUUCCGUUGGCGUAAUGGUAACACGUCUCCCUCCUAAGGAGAAGACUGCGGGUUCGAGUCUCGUACGGAACG	0.665
GUUCUGUUGGCGUAAUGGUAACGCGUCUCCCUCCUAAGGUGAAAACUGCGGGUUCGAGUCACGUACGGAACG	≤ 0.5
GUUCCGUUGGCGUAAUGGUAACGCGUCUCCCUCCUAAGGAGAACACUGCGGGUUCGAGUCCCGUACGUAACG	0.661
GUUCCGUUGGUGUAAUGGUAACGCGUCUCCCUCCUAAGGAGCAGACCGCGGGUUCGAGUCCCGUACGGAACG	0.764
GUUCCGUUGGUGUAAUGGUAACGCGUCUCCCUCCUAAGGAGAAGACUGCGGGUUCCAGUCCUGUACGGAACG	0.575
GUUCCGUUGGCGAAGUGGUAACGCGUCUCCCUCCUAAGGAGAAGACUGCGGGUUCGAGUCUCGUACGGAACG	0.564
GCUCCGUUGGCGUAAUGGUAACGCGUCUCCCUCCUAAGGAGAAGACUGCGGGUUCGAGUCCAGUACGGAACG	0.677
GUUUCGUUGGCGUAAUGGUAACGCGUCUCCCUCCCAAGGAGAAGACUGCGGGUUCGAGUCACGUACGGAACG	0.555
GUUCAGUUGGCGUAAUGGUACCGCGUCUCCCUCCUAAGGAGAAGACUGCGGGUUCGAGUCCCGUACGGAACG	0.821

Variant	yeast fitness
GUUCCGUUCGCGUAAUGGUAACGCGUCUCCCCCCUGAGGAGAAGACUGCGGGUUCGAGUCCCGUACGGAUCG	≤ 0.5
GUUCCGUUGGCAUAACGGUAACGCGUAUCCCUCCUAAGGAGAAGACUGCGGGUUCGAGUCCCGUACGGAACG	≤ 0.5
GUUACGUUGGCGUAAUGGUGACGCGUCUCCCUCUUAAGGAGAAGACUGCGGGUUCGAGUCCCGUACGGAACG	≤ 0.5
GUUCUGUUGGCGUAAUGGUAACGCGUCUCCCUCCCAAGGAGAAGUCUGCGGGUUCGAGUCGCGUACGGAACG	≤ 0.5
GUUCAGUCGGAGUAGUGGUAACGCGUUUCCCUCCUAAGGAGUAGACUGCGGGUUCGAGUCAUGUACGGAACG	0.502
GUUCCGGUGGCGUAAUGGUAACGCGGCUCCCUGCUAAGGAGAAGACUGCGGGUUCGAGACCCGCACGGAACG	0.502
GUUCCGUUGGCGUAAUGGUAACGCGUCUCCCUCCUAAGGAGAAGACUGCGGGUUCGAGUCCCGGAUGGAACG	0.669
GUUCCGUUGGCGUAAUGGUAACGCGUCUCCCUCCUAAGGAGAAGACCGCGGGUUUGAGUCCCGUACGCAACG	0.517
GUUCCGUUGGCGUAAUGGUAACGCGUCUCCCUCCUAAGGCGAAGACAGCGGGUUCGAGUCCCGUACGGAACG	0.636
GUUCCGUUGGCGUAAUGGUAACGCGUAUCCCUCCUAAGGGGAAGACUGCGGGUUCGAGUCCCGUACGGAACG	0.843
GUUCCAUUGGCGUAAUGGUAACCCGUCUCCCUCCUAAGGAGAAGACUGGGGGGUCGGGUCCCGUACGGAACG	0.567
GUUCCCUUGGCGUAAUGGUAACGCGUCUCGCUCCUCAGGAGAAGACUGCGGGUUCGAAUCCCGUACGGAACG	≤ 0.5
GUUUCGUUGGCGUAAUGGUCACGGGUCUCCCUCCUAAGGAGAAGACUGCGGGUUCAAGUCCAGUACGGAACG	≤ 0.5
GUUCCGUUGGCGUAAUGGUAACGCGUCUCGCUCCUAAGGAGAAGACUGCGGGUUCGAGUCGCGUACGGAACG	0.697
GUUCCAAUGGCGUAAUGGUGACGCGUCUCCCUCCUAAGGAGAAGAGUGCGGGUUCGAGUCCCGUACGGAACG	0.538
GUUGCGUUGGUGUGAUGGUAACGCGUCUCCCUCCUAAGGAGAAGACUGCGGGUUCGAGUCCCGUACGGAACG	0.556
GUUCCGUUGGCGUAAUGGUAACGCGUAUCCCUCCUAAGGAGAAGACUGCGGGUUCGAGUCGCGUACGGAACG	0.665
GUUCCGUUGGCGUAAGGGUAACGCGUCUCCGUCCUAAGGAGAAGACUGCGGGUUCGAGUCCCGUCCGGAACG	≤ 0.5
GUUCCGUUGGCGUAAUGAUAACGUGUCUUCUUCCUAAGCAGAAGACUGCGGGUUCGAGUCCCGUACGGAACG	≤ 0.5
GUUCCGUUGGCGUAAUGGUAACGCGUUUCCCUCCUAAGGAGAAGACUGCGGGUUCGAGUCCCAUGCGGAACG	≤ 0.5
GUUACGUUGGCGUAAUGGUAACGGGUCUCCCUCCUAAGGAGAACACUGCGGGUUCGAGUCCCGUACGGAACG	≤ 0.5
GUUCCGUUGGCGUAAUGCUAUCGUGUCACCCUCCUAAGGAGAAGACUGCGGGUUCGAGUCCCGUACGGAACG	0.629
GUUUCGUUGGCGUAAUGGUAACGCGUCUCCCUACUAAGGAGAAGACUGCGGGUGCGAGUCCCGUACGGAACG	≤ 0.5
GUUCCGUUGGCGUAAUGGUAACGCGUCUCUCUCCUAAGGGGAAGACUGCGGGUUCGAGUCCCGUACGGAACG	0.914
GUUCCGUUGGGGUAAUGGUAAUGGGUCUCGCUCCUAAGGAGAAGACUGCGGGUUCGAGUCCCGUACGGAACG	≤ 0.5
